One block for each compound: values may come before it.
Legend:
[1] = Drug concentration in BALB/c mouse plasma at 11.4 mg/kg, po via gavage measured after 20 mins by LC-MS/MS analysis; assay type: ADME, organism-based
In short: (§1)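 BALB/c mice of both sexes (N = 15 per sex per group) received a single oral gavage dose: 11.4 mg/kg L-BHDU or an equimolar 22.5 mg/kg of the POM prodrug, in Cremophor–DMSO–saline (1:1:8). Three mice per group were bled by cardiac puncture under isoflurane at 20, 40, 60 and 120 min into heparin. Plasma (AZT internal standard, 20 ng/mL) was methanol-precipitated and L-BHDU quantified by LC-MS/MS (negative ESI).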

[2] = Selectivity index, ratio of CC50 for human ARPE-19 cells to EC50 for VZV infected human ARPE-19 cells; assay type: toxicity; details: VZV infected ARPE-19 cells, read-out: Selectivity Index
Human alphaherpesvirus 3 [3] = test: Antiviral activity against VZV infected HFF cells assessed as reduction in viral replication; assay type: functional, organism-based; details: Human alphaherpesvirus 3, HFF
[4] = Selectivity index, ratio of CC50 for HFF cells to EC50 for VZV infected HFF cells; assay type: toxicity; details: human, read-out: Selectivity Index
HFF = test: Cytotoxicity against HFF cells assessed as cell growth inhibition upto 200 uM; assay type: toxicity, cell-based; details: human
[5] = Drug concentration in BALB/c mouse plasma at 11.4 mg/kg, po via gavage measured after 40 mins by LC-MS/MS analysis; assay type: ADME, organism-based; in short: as §1
[6] = Drug concentration in BALB/c mouse plasma at 11.4 mg/kg, po via gavage measured after 60 mins by LC-MS/MS analysis; assay type: ADME, organism-based; in short: as §1
[7] = Prodrug conversion in mouse liver homogenate assessed as concentration of L-BHDU formation at 0.3 ug/ml measured after 2 mins by LC-MS/MS analysis; assay type: ADME, tissue-based; details: dose 0.3 µg/ml
In short: (§2)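 Liver homogenate from untreated BALB/c mice was spiked with prodrug at 0.3 μg/mL, with azidothymidine internal standard at 20 ng/mL final, and incubated at 37 °C. Reactions were stopped with 2 volumes of methanol at 0, 2, 4, 10, 30 and 60 min. Supernatants were dried and reconstituted in 50% methanol. Prodrug, L-BHDU and L-BHDU-MP were quantified by LC-MS/MS against calibration curves.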

[8] = Stability of compound in gastric juice; assay type: ADME; details: simulated gi fluid
[9] = Stability in mouse liver homogenate assessed as compound remaining at 0.3 ug/ml measured after 4 mins by LC-MS/MS analysis; assay type: ADME, tissue-based; details: tissue homogenate, dose 0.3 µg/ml; in short: as §2
[10] = Prodrug conversion in mouse liver homogenate assessed as concentration of L-BHDU formation at 0.3 ug/ml measured after 30 mins by LC-MS/MS analysis; assay type: ADME, tissue-based; details: 0.5 h, dose 0.3 µg/ml; in short: as §2
[11] = Prodrug conversion in BALB/c mouse assessed as concentration of L-BHDU formation at 22.5 mg/kg, po via gavage measured immediately by LC-MS/MS analysis; assay type: ADME, organism-based; details: in vivo
[12] = Prodrug conversion in BALB/c mouse assessed as Tmax of L-BHDU at 22.5 mg/kg, po via gavage measured upto 120 mins by LC-MS/MS analysis; assay type: ADME, organism-based; details: in vivo, 2 h; in short: as §1
[13] = Stability in mouse liver homogenate assessed as compound remaining at 0.3 ug/ml measured after 10 mins by LC-MS/MS analysis; assay type: ADME, tissue-based; details: tissue homogenate, dose 0.3 µg/ml; in short: as §2
[14] = Prodrug conversion in BALB/c mouse assessed as AUC of L-BHDU at 22.5 mg/kg, po via gavage measured upto 120 mins by LC-MS/MS analysis; assay type: ADME, organism-based; parameters: time < 120 min, dose 22.5 mg/kg, route po; details: in vivo, 2 h; in short: as §1
[15] = Prodrug conversion in BALB/c mouse assessed as Cmax of L-BHDU at 22.5 mg/kg, po via gavage measured upto 120 mins by LC-MS/MS analysis; assay type: ADME, organism-based; parameters: dose 22.5 mg/kg, time < 120 min, route po; details: in vivo, 2 h; in short: as §1
[16] = Prodrug conversion in BALB/c mouse assessed as concentration of L-BHDU formation at 22.5 mg/kg, po via gavage measured after 60 mins by LC-MS/MS analysis; assay type: ADME, organism-based; details: in vivo, 1 h; in short: as §1
[17] = Prodrug conversion in mouse liver homogenate assessed as concentration of L-BHDU formation at 0.3 ug/ml measured after 10 mins by LC-MS/MS analysis; assay type: ADME, tissue-based; details: dose 0.3 µg/ml; in short: as §2
[18] = Stability in mouse liver homogenate assessed as compound remaining at 0.3 ug/ml measured after 2 mins by LC-MS/MS analysis; assay type: ADME, tissue-based; details: tissue homogenate, dose 0.3 µg/ml; in short: as §2
[19] = Prodrug conversion in mouse liver homogenate assessed as concentration of L-BHDU formation at 0.3 ug/ml measured immediately by LC-MS/MS analysis; assay type: ADME, tissue-based; details: dose 0.3 µg/ml; in short: as §2
[20] = Stability in mouse liver homogenate assessed as compound remaining at 0.3 ug/ml measured immediately by LC-MS/MS analysis; assay type: ADME, tissue-based; details: tissue homogenate, dose 0.3 µg/ml; in short: as §2
[21] = Stability of compound in intestinal juice; assay type: ADME; details: simulated gi fluid
[22] = Stability in mouse liver homogenate assessed as compound remaining at 0.3 ug/ml measured after 30 mins by LC-MS/MS analysis; assay type: ADME, tissue-based; details: tissue homogenate, 0.5 h, dose 0.3 µg/ml; in short: as §2
[23] = Prodrug conversion in BALB/c mouse assessed as concentration of L-BHDU formation at 22.5 mg/kg, po via gavage measured after 20 mins by LC-MS/MS analysis; assay type: ADME, organism-based; details: in vivo; in short: as §1
Human alphaherpesvirus 3 [24] = test: Antiviral activity against VZV expressing ORF57-TS mutant infected human ARPE-19 cells assessed as reduction in viral replication treated for 72 hrs by bioluminescence imaging analysis; assay type: functional, organism-based; details: Human alphaherpesvirus 3, ARPE-19, 72 h
[25] = Prodrug conversion in BALB/c mouse assessed as concentration of L-BHDU formation at 22.5 mg/kg, po via gavage measured after 120 mins by LC-MS/MS analysis; assay type: ADME, organism-based; details: in vivo, 2 h; in short: as §1
[26] = Prodrug conversion in mouse liver homogenate assessed as concentration of L-BHDU formation at 0.3 ug/ml measured after 4 mins by LC-MS/MS analysis; assay type: ADME, tissue-based; details: dose 0.3 µg/ml; in short: as §2
[27] = Prodrug conversion in mouse liver homogenate assessed as concentration of L-BHDU formation at 0.3 ug/ml measured after 60 mins by LC-MS/MS analysis; assay type: ADME, tissue-based; details: in vitro, 1 h; in short: as §2
[28] = Prodrug conversion in BALB/c mouse assessed as concentration of L-BHDU formation at 22.5 mg/kg, po via gavage measured after 40 mins by LC-MS/MS analysis; assay type: ADME, organism-based; details: in vivo; in short: as §1
[29] = Cytotoxicity against human ARPE-19 cells assessed as reduction in cell viability treated for 72 hrs by neutral red assay; assay type: toxicity, cell-based
In short: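 ARPE-19 cells (DMEM, 10% heat-inactivated FBS, penicillin-streptomycin, amphotericin B; used within 30 passages) seeded 3 d, then exposed 72 h to a concentration range, higher than in antiviral runs, under the same conditions. Viability read by neutral red dye uptake; staurosporine as cell-death control. […] DMSO stocks diluted in DMSO and/or medium.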

Human alphaherpesvirus 3 [30] = test: Antiviral activity against VZV infected human ARPE-19 cells assessed as reduction in viral replication treated for 72 hrs by bioluminescence imaging analysis; assay type: functional, organism-based; details: Human alphaherpesvirus 3, ARPE-19, 72 h
[31] = Cytotoxicity against HFF cells assessed as reduction in cell viability; assay type: toxicity, cell-based; details: human
Human alphaherpesvirus 3 [32] = test: Antiviral activity against VZV expressing ORF57-Luc infected human ARPE-19 cells assessed as reduction in viral replication treated for 72 hrs by bioluminescence imaging analysis; assay type: functional, organism-based; details: Human alphaherpesvirus 3, ARPE-19, 72 h
Human alphaherpesvirus 3 [33] = test: Antiviral activity against VZV expressing ORF57-TK mutant infected human ARPE-19 cells assessed as reduction in viral replication treated for 72 hrs by bioluminescence imaging analysis; assay type: functional, organism-based; details: Human alphaherpesvirus 3, ARPE-19, 72 h
Human alphaherpesvirus 3 [34] = test: Antiviral activity against VZV expressing ORF57-TKTS mutant infected human ARPE-19 cells assessed as reduction in viral replication treated for 72 hrs by bioluminescence imaging analysis; assay type: functional, organism-based; details: Human alphaherpesvirus 3, ARPE-19, 72 h

concentration at 20 min [1]: 5620 ng/mL | EC50 (Human alphaherpesvirus 3 [3]): 250 nM | concentration at 40 min [5]: 4500 ng/mL | concentration at 1 h [6]: 6180 ng/mL
Compound: O=c1[nH]c(=O)n([C@@H]2CO[C@H](CO)O2)cc1/C=C/Br
selectivity ratio [2]: > 3880 | selectivity ratio [4]: > 909 | Activity (HFF): Non-Toxic

Compound: N[C@H](Cc1ccccc1)C(=O)OC[C@H]1OC[C@@H](n2cc(/C=C/Br)c(=O)[nH]c2=O)O1
selectivity ratio [2]: > 3480

Compound: CC(C)C[C@H](N)C(=O)OC[C@H]1OC[C@@H](n2cc(/C=C/Br)c(=O)[nH]c2=O)O1
selectivity ratio [2]: > 2420

Compound: NCC(=O)OC[C@H]1OC[C@@H](n2cc(/C=C/Br)c(=O)[nH]c2=O)O1
selectivity ratio [2]: > 2130

Compound: CC[C@H](C)[C@H](N)C(=O)OC[C@H]1OC[C@@H](n2cc(/C=C/Br)c(=O)[nH]c2=O)O1
selectivity ratio [2]: > 1520

Compound: C[C@@H](N)C(=O)OC[C@H]1OC[C@@H](n2cc(/C=C/Br)c(=O)[nH]c2=O)O1
selectivity ratio [2]: > 2960

Compound: NC(=O)CC[C@H](N)C(=O)OC[C@H]1OC[C@@H](n2cc(/C=C/Br)c(=O)[nH]c2=O)O1
selectivity ratio [2]: > 794

Compound: CC(C)(C)C(=O)OCOP(=O)(OCOC(=O)C(C)(C)C)OC[C@H]1OC[C@@H](n2cc(/C=C/Br)c(=O)[nH]c2=O)O1
Drug metabolism [7]: 0.055 µg/mL | Stability [8]: Stable | Stability [9]: 4.569 µg/mL | Drug metabolism [10]: 1.385 µg/mL | Drug metabolism [11]: 0 µg/mL | Tmax [12]: 40 min | Stability [13]: 4.488 µg/mL | AUC [14]: 1680 µg·min/mL | selectivity ratio [2]: > 2810 | Cmax [15]: 10600 ng/mL | Drug metabolism [16]: 13.543 µg/mL | Drug metabolism [17]: 0.359 µg/mL | Stability [18]: 3.094 µg/mL | Drug metabolism [19]: 0.016 µg/mL | Stability [20]: 0.599 µg/mL | Stability [21]: Stable | Stability [22]: 3.777 µg/mL | Drug metabolism [23]: 8.69 µg/mL | EC50 (Human alphaherpesvirus 3 [24]): 1 nM | Drug metabolism [25]: 10.608 µg/mL | Drug metabolism [26]: 0.142 µg/mL | Drug metabolism [27]: 1.961 µg/mL | Drug metabolism [28]: 14.044 µg/mL

Compound: N[C@@H](Cc1c[nH]c2ccccc12)C(=O)OC[C@H]1OC[C@@H](n2cc(/C=C/Br)c(=O)[nH]c2=O)O1
selectivity ratio [2]: > 1550

Compound: O=C(OC[C@H]1OC[C@@H](n2cc(/C=C/Br)c(=O)[nH]c2=O)O1)[C@@H]1CCCN1
selectivity ratio [2]: > 1930

Compound: CCCCCCCCCCCCCCCCOCCCOP(=O)(OC[C@H]1OC[C@@H](n2cc(/C=C/Br)c(=O)[nH]c2=O)O1)Oc1ccccc1 (stereo not given in full)
CC50 at 72 h [29]: 18500 nM | selectivity ratio [2]: 35 | EC50 (Human alphaherpesvirus 3 [30]): 526 nM

Compound: CC(C)[C@H](N)C(=O)OC[C@H]1OC[C@@H](n2cc(/C=C/Br)c(=O)[nH]c2=O)O1
selectivity ratio [2]: > 709

Compound: CC(C)(N)C(=O)OC[C@H]1OC[C@@H](n2cc(/C=C/Br)c(=O)[nH]c2=O)O1
selectivity ratio [2]: > 2600

Compound: CC(C)[C@@H](N)C(=O)OC[C@H]1OC[C@@H](n2cc(/C=C/Br)c(=O)[nH]c2=O)O1
selectivity ratio [2]: > 3320 | CC50 [31]: > 200000 nM

Compound: CC(C)C(=O)OCOP(=O)(OCOC(=O)C(C)C)OC[C@H]1OC[C@@H](n2cc(/C=C/Br)c(=O)[nH]c2=O)O1
EC50 (Human alphaherpesvirus 3 [32]): 40 nM | CC50 at 72 h [29]: > 100000 nM | selectivity ratio [2]: > 2920 | EC50 (Human alphaherpesvirus 3 [30]): 34 nM | EC50 (Human alphaherpesvirus 3 [33]): > 2000 nM | EC50 (Human alphaherpesvirus 3 [24]): 8 nM | EC50 (Human alphaherpesvirus 3 [34]): > 2000 nM

Compound: N[C@@H](Cc1ccc(O)cc1)C(=O)OC[C@H]1OC[C@@H](n2cc(/C=C/Br)c(=O)[nH]c2=O)O1
selectivity ratio [2]: > 826

Compound: CCCCCCCCCCCCCCCCCCOCCOP(=O)(OC[C@H]1OC[C@@H](n2cc(/C=C/Br)c(=O)[nH]c2=O)O1)Oc1ccccc1 (stereo not given in full)
EC50 (Human alphaherpesvirus 3 [32]): 820 nM | CC50 at 72 h [29]: 33900 nM | selectivity ratio [2]: 339 | EC50 (Human alphaherpesvirus 3 [30]): 100 nM | EC50 (Human alphaherpesvirus 3 [33]): > 2000 nM | EC50 (Human alphaherpesvirus 3 [24]): 1 nM | EC50 (Human alphaherpesvirus 3 [34]): > 2000 nM
